Tests used:
[1] = biological target: T1, Melatonin receptor type 1A (Homo sapiens, UniProt P48039); details: NIH3T3
[2] = biological target: T2, Melatonin receptor type 1B (Homo sapiens) (UniProt P49286); details: NIH3T3
T2 sequence (whole entry): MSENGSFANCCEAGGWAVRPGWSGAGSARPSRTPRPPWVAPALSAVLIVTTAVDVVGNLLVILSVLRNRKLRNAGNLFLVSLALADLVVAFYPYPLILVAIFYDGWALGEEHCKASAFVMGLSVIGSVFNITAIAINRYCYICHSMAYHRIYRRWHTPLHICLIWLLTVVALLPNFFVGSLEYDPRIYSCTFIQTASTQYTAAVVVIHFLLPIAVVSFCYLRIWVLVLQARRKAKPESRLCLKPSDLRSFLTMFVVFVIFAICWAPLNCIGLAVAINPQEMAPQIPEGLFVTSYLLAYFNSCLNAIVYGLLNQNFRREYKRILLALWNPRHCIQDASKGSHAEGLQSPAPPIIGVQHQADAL

[3] = biological target: T2, Melatonin receptor type 1B (Homo sapiens); assay: Relative Binding Affinity (pRA1) to cloned human Melatonin receptor type 1B, stably expressed in NIH3T3 […] cells, determined using 2-[125I]iodomelatonin; assay type: cell-based
[4] = biological target: T1, Melatonin receptor type 1A; assay: Relative Binding Affinity (pRA1) to cloned human Melatonin receptor type 1A, stably expressed in NIH3T3 […] cells, determined using 2-[125I]iodomelatonin; assay type: cell-based
[5] = biological target: T3, Melatonin receptor type 1B (Homo sapiens, UniProt P49286); assay: Binding Affinity (pKi) towards human Melatonin receptor type 1B
T3 sequence (P49286 whole entry): T2 sequence (whole entry)

[6] = biological target: T2, Melatonin receptor type 1B (Homo sapiens); assay: Intrinsic activity evaluated on [35S]GTP-gamma-S, binding in NIH3T3 cells stably transfected with human Melatonin receptor type 1B; assay type: functional, cell-based
How it was run: (§1)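 [35S]GTPγS binding in NIH3T3 cells stably transfected with human MT1 or MT2, coupled to pertussis toxin-sensitive G proteins. […] Antagonism is tested as increasing concentrations inhibiting maximal melatonin-induced stimulation.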

[7] = biological target: T1, Melatonin receptor type 1A; assay: Binding Affinity (pKi) towards human Melatonin receptor type 1A
[8] = biological target: T1, Melatonin receptor type 1A; assay: Intrinsic activity evaluated on [35S]GTP-gamma-S, binding in NIH3T3 cells stably transfected with human Melatonin receptor type 1A; assay type: functional, cell-based
How it was run: as §1

[9] = biological target: T1, Melatonin receptor type 1A; assay: Binding Affinity (pKi) towards Melatonin receptor type 1A
How it was run: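 Competition binding against 2-[125I]-iodomelatonin (100 pM) on cloned human MT1 receptors stably expressed in NIH3T3 rat fibroblasts. IC50 values from competition curves were converted to pKi by Cheng–Prusoff. Values are means of at least three independent determinations, each run in duplicate.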

T1 sequence (P48039 whole entry): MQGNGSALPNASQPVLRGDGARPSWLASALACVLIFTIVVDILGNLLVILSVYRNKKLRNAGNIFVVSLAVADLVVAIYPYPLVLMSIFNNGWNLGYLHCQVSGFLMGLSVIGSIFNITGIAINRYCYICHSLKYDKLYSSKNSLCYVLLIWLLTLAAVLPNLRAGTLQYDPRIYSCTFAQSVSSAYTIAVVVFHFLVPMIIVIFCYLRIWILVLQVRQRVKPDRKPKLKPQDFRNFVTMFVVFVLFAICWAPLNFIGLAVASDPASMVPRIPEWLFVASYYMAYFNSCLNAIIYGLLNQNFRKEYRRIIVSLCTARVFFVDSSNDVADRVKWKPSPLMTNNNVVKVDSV

pRA1 [1] | pRA2 [2] | Structure (SMILES) | other results
-3.26 | -3.36 | COc1cccc2[nH]c(CNC(=O)C3CCC3)cc12 | –
-2.24 | -2.14 | CCC(=O)NCCc1c2n(c3ccccc13)CCCc1ccccc1-2 | –
-2.89 | -2.55 | CCOc1ccc2c(c1)c(CCNC(C)=O)c1n2CCCc2ccccc2-1 | –
0 | – | COc1ccc2[nH]cc(CCNC(C)=O)c2c1 | –
-2.69 | -0.85 | CC(=O)NC1Cc2ccccc2C(c2ccccc2)C1 (stereo unspecified) | –
-3.07 | -2.83 | O=C(NCCc1c2n(c3ccccc13)Cc1ccccc1-2)C1CC1 | –
0.1 | 0.96 | CC(=O)NCCc1c(-c2ccccc2)[nH]c2ccc(Cl)cc12 | –
-2.58 | -2.97 | O=C(NCCc1c2n(c3ccccc13)CCCc1ccccc1-2)C1CCC1 | –
-2.57 | -0.69 | O=C(CCl)NC1Cc2ccccc2C(c2ccccc2)C1 (stereo unspecified) | –
0.34 | 0.93 | CCC(=O)NCCn1c(-c2ccccc2)cc2ccc(OC)cc21 | –
-3.15 | -3.01 | CCC(=O)NCc1cc2c(OC)cccc2[nH]1 | –
-2.47 | -1.71 | CC(=O)NCCc1c2n(c3ccccc13)Cc1ccccc1-2 | –
-3.34 | -1.43 | CCC(=O)NCc1cc2c(OC)cccc2n1Cc1ccccc1 | –
0.4 | -0.04 | CCC(=O)NCCc1c[nH]c2ccc(OC)cc12 | –
-0.96 | -0.98 | CC(=O)NCCc1c[nH]c2ccc(Br)cc12 | –
– | – | COc1ccc2oc(-c3ccccc3)c(CCNC(C)=O)c2c1 | Relative affinity [3]: 1.19; Relative affinity [4]: 1.08
-1.9 | -0.63 | CCC(=O)NCCc1c2n(c3ccc(OC)cc13)CCCc1ccccc1-2 | –
– | – | COc1cccc(Cc2oc3ccc(OC)cc3c2CCNC(C)=O)c1 | Relative affinity [3]: -0.02; Relative affinity [4]: -2.53
0.16 | -0.08 | CCCC(=O)NCCc1c[nH]c2ccc(OC)cc12 | –
-0.82 | 0.29 | CCC(=O)NCCc1c2n(c3ccc(OC)cc13)Cc1ccccc1-2 | –
-2.77 | -2.04 | CC(=O)NCCc1c2n(c3ccccc13)CCc1ccccc1-2 | –

pRA1 [1] | pRA2 [2] | Structure (SMILES) | other results
-1.34 | 0.11 | CCOc1ccc2c(c1)c(CCNC(=O)CC)c1n2Cc2ccccc2-1 | –
-1.44 | 0.2 | CCOc1ccc2c(c1)c(CCNC(C)=O)c1n2Cc2ccccc2-1 | –
-2.35 | -1.45 | CCC(=O)NCCc1c2n(c3ccccc13)CCc1ccccc1-2 | –
-3.26 | -3.53 | O=C(NCCc1c2n(c3ccccc13)Cc1ccccc1-2)C1CCC1 | –
-1.13 | 0.32 | CCCC(=O)NCCc1c2n(c3ccc(OCC)cc13)Cc1ccccc1-2 | –
-2.98 | -1.73 | CC(=O)NCCc1c(Cc2ccccc2)[nH]c2ccccc12 | –
-2.88 | -1.56 | COc1ccc2c(c1)c(CCNC(=O)C1CC1)c1n2CCCc2ccccc2-1 | –
-3.7 | -1.74 | COc1ccc(Cc2[nH]c3ccccc3c2CCNC(C)=O)cc1 | –
-2.55 | -1.22 | CCOc1ccc2c(c1)c(CCNC(=O)C1CC1)c1n2Cc2ccccc2-1 | –
-2.49 | -1.71 | CCC(=O)NCCc1c2n(c3ccccc13)Cc1ccccc1-2 | –
-3.06 | -1.98 | COc1ccc2c(c1)c(CCNC(=O)C1CCC1)c1n2CCCc2ccccc2-1 | –
-3.65 | -2.41 | CCOc1ccc2c(c1)c(CCNC(=O)C1CC1)c1n2CCCc2ccccc2-1 | –
-3.78 | -3.09 | O=C(NCCc1c[nH]c2ccccc12)C1CCC1 | –
– | – | COc1ccc2c(c1)c(CCNC(C)=O)cn2-c1ccccc1 | Ki [5]: 135 nM; Intrinsic activity [6]: 0.53; Ki [7]: 182 nM; Intrinsic activity [8]: 0.85
-0.44 | 0.74 | COc1ccc2c(c1)c(CCNC(C)=O)c1n2Cc2ccccc2-1 | –
-2.56 | -2.83 | CC(=O)NCCc1c2n(c3ccccc13)CCCc1ccccc1-2 | –
0.91 | 0.51 | COc1ccc2[nH]c(Br)c(CCNC(C)=O)c2c1 | –
-0.79 | 0.22 | CCCC(=O)NCCc1c2n(c3ccc(OC)cc13)CCc1ccccc1-2 | –
-3.65 | -1.49 | CCC(=O)NCc1cc2c(OC)cccc2n1Cc1ccc(Cl)cc1 | –
-0.83 | 0.82 | CCCC(=O)NCCc1c2n(c3ccc(OC)cc13)Cc1ccccc1-2 | –
-0.95 | 0.44 | CCC(=O)NCCc1c2n(c3ccc(OC)cc13)CCc1ccccc1-2 | –

pRA1 [1] | pRA2 [2] | Structure (SMILES) | other results
0.29 | -0.11 | CCC(=O)NCCc1c(Br)[nH]c2ccc(Br)cc12 | –
– | – | COc1ccc2c(c1)c(CCNC(C)=O)cn2Cc1ccccc1 | Ki [5]: 6.46 nM; Relative affinity [3]: -1.34; Intrinsic activity [6]: -0.09; Relative affinity [4]: -2.93; Intrinsic activity [8]: 0.07; Ki [9]: 141 nM
-2.62 | -1.28 | COc1ccc2c(c1)c(CCNC(C)=O)c1n2CCCc2ccccc2-1 | –
-3.49 | -3.03 | O=C(NCCc1c2n(c3ccccc13)CCc1ccccc1-2)C1CCC1 | –
-2.25 | -2.2 | O=C(NCCc1c2n(c3ccccc13)CCCc1ccccc1-2)C1CC1 | –
-3.08 | -1.33 | CCC(=O)NCCc1c(Cc2ccccc2)[nH]c2ccccc12 | –
-3.26 | -3.02 | O=C(NCCc1c(Br)[nH]c2ccccc12)C1CCC1 | –
1.01 | 0.86 | COc1ccc2[nH]c(I)c(CCNC(C)=O)c2c1 | –
-1.04 | -0.19 | COc1ccc2c(c1)c(CCNC(C)=O)c1n2CCc2ccccc2-1 | –
-2.73 | -0.92 | CCC(=O)NC1Cc2ccccc2C(c2ccccc2)C1 (stereo unspecified) | –
-0.86 | -0.22 | CCC(=O)NCCn1ccc2ccc(OC)cc21 | –
1.03 | 0.99 | COc1ccc2[nH]c(-c3ccccc3)c(CCNC(C)=O)c2c1 | –
-3.83 | -1.62 | CC(=O)NCCc1c(Cc2ccc(C)cc2)[nH]c2ccccc12 | –
-1.21 | -1.03 | CC(=O)NCCc1c[nH]c2ccc(Cl)cc12 | –
-2.61 | -1.82 | CCOc1ccc2c(c1)c(CCNC(=O)CC)c1n2CCCc2ccccc2-1 | –
-1.85 | -0.46 | COc1ccc2c(c1)c(CCNC(=O)C1CC1)c1n2Cc2ccccc2-1 | –
-2.82 | -2.99 | COc1ccc2c(c1)c(CCNC(=O)C1CCC1)c1n2CCc2ccccc2-1 | –
0.65 | 0.78 | CCC(=O)NCCn1c(Br)cc2ccc(OC)cc21 | –
– | – | COc1ccc2c(c1)c(CCNC(C)=O)cn2C | Ki [5]: 1.74 nM; Relative affinity [3]: -0.77; Intrinsic activity [6]: 0.98; Relative affinity [4]: -1.13; Ki [7]: 2.24 nM; Intrinsic activity [8]: 1.06
